Assay results reported in ChEMBL document CHEMBL1772955, “Synthesis, metabolic stability and antiviral evaluation of various alkoxyalkyl esters of cidofovir and 9-(S)-[3-hydroxy-2-(phosphonomethoxy)propyl]adenine” (Bioorg Med Chem, 2011).

system: Ectromelia virus Moscow; test: Antiviral activity against Ectromelia virus Moscow infected in african green monkey BSC1 cells after 4 to 5 days by plaque reduction assay; type: functional, organism-based; conditions: BSC-1

Row | SMILES | EC50 [nM]
1 | CC(C)CCCCCCCCCCCCOCCCOP(=O)(O)CO[C@H](CO)Cn1ccc(N)nc1=O | 390
2 | C=CCCCCCCCCCCCCCCOCCOP(=O)(O)CO[C@H](CO)Cn1cnc2c(N)ncnc21 | 320
3 | CC(C)CCCCCCCCCCCCCCOCCCOP(=O)(O)CO[C@H](CO)Cn1ccc(N)nc1=O | 43
4 | CC(C)CCCCCCCCCCCCCCOCCOP(=O)(O)CO[C@H](CO)Cn1cnc2c(N)ncnc21 | 10
5 | CC(C)CCCCCCCCCCCOCCCOP(=O)(O)CO[C@H](CO)Cn1ccc(N)nc1=O | 350
6 | CCCCCCCCCCCCCCCCOCCOP(=O)(O)CO[C@H](CO)Cn1cnc2c(N)ncnc21 | 140

system: not listed separately; test: Selectivity index, ratio of CC50 for human HFF cells to EC50 for Cowpox virus (Brighton Red); type: toxicity, cell-based; conditions: read-out: Ratio CC50/EC50

Row | SMILES | selectivity ratio
7 | CC(C)CCCCCCCCCCCCOCCCOP(=O)(O)CO[C@H](CO)Cn1ccc(N)nc1=O | 123
8 | C=CCCCCCCCCCCCCCCOCCOP(=O)(O)CO[C@H](CO)Cn1cnc2c(N)ncnc21 | 85
9 | CC(C)CCCCCCCCCCCCCCOCCCOP(=O)(O)CO[C@H](CO)Cn1ccc(N)nc1=O | 150
10 | CC(C)CCCCCCCCCCCCCCOCCOP(=O)(O)CO[C@H](CO)Cn1cnc2c(N)ncnc21 | 250
11 | CC(C)CCCCCCCCCCCOCCCOP(=O)(O)CO[C@H](CO)Cn1ccc(N)nc1=O | 55
12 | CCCCCCCCCCCCCCCCOCCOP(=O)(O)CO[C@H](CO)Cn1cnc2c(N)ncnc21 | 156

system: not listed separately; test: Selectivity index, ratio of CC50 for african green monkey BSC1 cells to EC50 for Ectromelia virus Moscow; type: toxicity, cell-based, BSC-1; conditions: read-out: Ratio CC50/EC50

Row | SMILES | selectivity ratio
13 | CC(C)CCCCCCCCCCCCOCCCOP(=O)(O)CO[C@H](CO)Cn1ccc(N)nc1=O | 210
14 | C=CCCCCCCCCCCCCCCOCCOP(=O)(O)CO[C@H](CO)Cn1cnc2c(N)ncnc21 | 7.2
15 | CC(C)CCCCCCCCCCCCCCOCCCOP(=O)(O)CO[C@H](CO)Cn1ccc(N)nc1=O | 1810
16 | CC(C)CCCCCCCCCCCCCCOCCOP(=O)(O)CO[C@H](CO)Cn1cnc2c(N)ncnc21 | 5960
17 | CC(C)CCCCCCCCCCCOCCCOP(=O)(O)CO[C@H](CO)Cn1ccc(N)nc1=O | 234
18 | CCCCCCCCCCCCCCCCOCCOP(=O)(O)CO[C@H](CO)Cn1cnc2c(N)ncnc21 | 289

system: Liver; test: Metabolic stability in human liver S9 fraction assessed as compound degradation at 10 uM after 90 mins by HPLC/MS/MS; type: ADME, subcellular; conditions: s9, 1.5 h
In short: (§1)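 Liver S9 fraction at 3 mg/mL protein in phosphate buffer, test article 1 μM or 10 μM final; 2 min equilibration at 37 °C, then reaction started with 1x NADPH regeneration system. Samples taken from time zero to 90 min into 1% ammonium hydroxide in N-propyl alcohol. Analysed by C8 HPLC with water/isopropyl alcohol (0.1% formic acid) gradient and ESI-MS. 7-Ethoxycoumarin run as positive control.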

Row | SMILES | Stability
19 | C=CCCCCCCCCCCCCCCOCCOP(=O)(O)CO[C@H](CO)Cn1cnc2c(N)ncnc21 | Unstable

system: Vaccinia virus; test: Antiviral activity against Vaccinia virus Copenhagen infected in human HFF cells after 3 days by plaque reduction assay; type: functional, organism-based; conditions: Orthopoxvirus vaccinia, 72 h

Row | SMILES | EC50 [nM]
20 | CC(C)CCCCCCCCCCCCOCCCOP(=O)(O)CO[C@H](CO)Cn1ccc(N)nc1=O | 300
21 | C=CCCCCCCCCCCCCCCOCCOP(=O)(O)CO[C@H](CO)Cn1cnc2c(N)ncnc21 | 20
22 | CC(C)CCCCCCCCCCCCCCOCCCOP(=O)(O)CO[C@H](CO)Cn1ccc(N)nc1=O | 200
23 | CC(C)CCCCCCCCCCCCCCOCCOP(=O)(O)CO[C@H](CO)Cn1cnc2c(N)ncnc21 | 10
24 | CC(C)CCCCCCCCCCCOCCCOP(=O)(O)CO[C@H](CO)Cn1ccc(N)nc1=O | 1000
25 | CCCCCCCCCCCCCCCCOCCOP(=O)(O)CO[C@H](CO)Cn1cnc2c(N)ncnc21 | 90

system: Liver; test: Metabolic stability in human liver S9 fraction assessed as compound degradation at 1 uM after 90 mins by HPLC/MS/MS; type: ADME, subcellular; conditions: s9, 1.5 h; in short: as §1

Row | SMILES | Stability
26 | C=CCCCCCCCCCCCCCCOCCOP(=O)(O)CO[C@H](CO)Cn1cnc2c(N)ncnc21 | Unstable

system: not listed separately; test: Selectivity index, ratio of CC50 for human HFF cells to EC50 for Vaccinia virus Copenhagen; type: toxicity, cell-based; conditions: read-out: Ratio CC50/EC50

Row | SMILES | selectivity ratio
27 | CC(C)CCCCCCCCCCCCOCCCOP(=O)(O)CO[C@H](CO)Cn1ccc(N)nc1=O | 123
28 | C=CCCCCCCCCCCCCCCOCCOP(=O)(O)CO[C@H](CO)Cn1cnc2c(N)ncnc21 | 85
29 | CC(C)CCCCCCCCCCCCCCOCCCOP(=O)(O)CO[C@H](CO)Cn1ccc(N)nc1=O | 75
30 | CC(C)CCCCCCCCCCCCCCOCCOP(=O)(O)CO[C@H](CO)Cn1cnc2c(N)ncnc21 | 250
31 | CC(C)CCCCCCCCCCCOCCCOP(=O)(O)CO[C@H](CO)Cn1ccc(N)nc1=O | 44
32 | CCCCCCCCCCCCCCCCOCCOP(=O)(O)CO[C@H](CO)Cn1cnc2c(N)ncnc21 | 156

system: BSC-1; test: Cytotoxicity against african green monkey BSC1 cells after 2 to 4 hrs by MTS assay; type: cell-based; conditions: chlorocebus aethiops, bsc-1
In short: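 BSC-1 cells (5000 per reaction) mixed with serial compound dilutions in DMEM/2% Fetal Clone II, without virus. At the set time point, MTS reagent added for 2-4 h and OD490 read. Viability taken relative to untreated cells; CC50 from concentration versus % viability plot.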

Row | SMILES | CC50 [nM]
33 | CC(C)CCCCCCCCCCCCOCCCOP(=O)(O)CO[C@H](CO)Cn1ccc(N)nc1=O | 82000
34 | C=CCCCCCCCCCCCCCCOCCOP(=O)(O)CO[C@H](CO)Cn1cnc2c(N)ncnc21 | 2320
35 | CC(C)CCCCCCCCCCCCCCOCCCOP(=O)(O)CO[C@H](CO)Cn1ccc(N)nc1=O | 78000
36 | CC(C)CCCCCCCCCCCCCCOCCOP(=O)(O)CO[C@H](CO)Cn1cnc2c(N)ncnc21 | 59600
37 | CC(C)CCCCCCCCCCCOCCCOP(=O)(O)CO[C@H](CO)Cn1ccc(N)nc1=O | 82000
38 | CCCCCCCCCCCCCCCCOCCOP(=O)(O)CO[C@H](CO)Cn1cnc2c(N)ncnc21 | 40500

system: HFF; test: Cytotoxicity against human HFF cells assessed as reduction in cell viability after 7 days by neutral red uptake assay; type: cell-based; conditions: 168 h
In short: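 Uninfected HFF cells seeded at 2.5×10^4/well and grown 24 h to monolayer. Medium replaced by MEM/2% FBS containing graded compound concentrations; 7 d incubation. Cells stained with 0.01% neutral red, absorbance at 540 nm; CC50 interpolated as 50% viability loss.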

Row | SMILES | CC50 [nM]
39 | CC(C)CCCCCCCCCCCCOCCCOP(=O)(O)CO[C@H](CO)Cn1ccc(N)nc1=O | 37000
40 | C=CCCCCCCCCCCCCCCOCCOP(=O)(O)CO[C@H](CO)Cn1cnc2c(N)ncnc21 | 1700
41 | CC(C)CCCCCCCCCCCCCCOCCCOP(=O)(O)CO[C@H](CO)Cn1ccc(N)nc1=O | 15000
42 | CC(C)CCCCCCCCCCCCCCOCCOP(=O)(O)CO[C@H](CO)Cn1cnc2c(N)ncnc21 | 2500
43 | CC(C)CCCCCCCCCCCOCCCOP(=O)(O)CO[C@H](CO)Cn1ccc(N)nc1=O | 44000
44 | CCCCCCCCCCCCCCCCOCCOP(=O)(O)CO[C@H](CO)Cn1cnc2c(N)ncnc21 | 14000

system: not listed separately; test: Antiviral activity against Cowpox virus (Brighton Red) infected in human HFF cells after 3 days by plaque reduction assay; type: functional, cell-based; conditions: 72 h

Row | SMILES | EC50 [nM]
45 | CC(C)CCCCCCCCCCCCOCCCOP(=O)(O)CO[C@H](CO)Cn1ccc(N)nc1=O | 300
46 | C=CCCCCCCCCCCCCCCOCCOP(=O)(O)CO[C@H](CO)Cn1cnc2c(N)ncnc21 | 20
47 | CC(C)CCCCCCCCCCCCCCOCCCOP(=O)(O)CO[C@H](CO)Cn1ccc(N)nc1=O | 100
48 | CC(C)CCCCCCCCCCCCCCOCCOP(=O)(O)CO[C@H](CO)Cn1cnc2c(N)ncnc21 | 10
49 | CC(C)CCCCCCCCCCCOCCCOP(=O)(O)CO[C@H](CO)Cn1ccc(N)nc1=O | 800
50 | CCCCCCCCCCCCCCCCOCCOP(=O)(O)CO[C@H](CO)Cn1cnc2c(N)ncnc21 | 90
